Assay results pooled from the literature.
Protocols differ between the studies behind these lines.
Target: Cyclin-dependent kinase 8 (CDK8, Homo sapiens, UniProt P49336)
Tested at: 1 µM

Structure (SMILES) | effect on | technique | remaining binding [%]
CC1=C(C#N)C(c2ccc3c(c2)c(NC(=O)c2ccccc2C)nn3C)C(C#N)=C(C)N1 | cell-free assay | competition with immobilised ligand | 97
O=C(NCCCN1CCOCC1)c1ccc(Nc2nccc(-c3cc4ccccc4s3)n2)cc1 | binding | competition with immobilised ligand | 79
CNC(=O)[C@@H]1CC[C@@H](n2c(-c3ccc4cnccc4c3)nc3ccc(C(=O)NCc4cccc(C(N)=O)c4)cc32)C1 | binding | competition with immobilised ligand | 100
N[C@H]1CCN(c2nccc(-c3cnn4ncccc34)n2)C1 | binding |  | 100
COc1ccc2c(O[C@@H]3C[C@H]4C(=O)N[C@]5(C(=O)O)CC5/C=C\CCCCC[C@H](NC(=O)OC5CCCC5)C(=O)N4C3)cc(-c3csc(NC(=O)C(C)C)n3)nc2c1C (some centres unmarked) | cell-free assay | competition with immobilised ligand | 68
CN(C)c1ncc(F)c(-c2cnn3ncccc23)n1 | binding |  | 87
CO[C@@H](C)c1c(Nc2ccc([C@H](N(C)C(=O)C3CCS(=O)(=O)CC3)C(F)(F)F)cc2)cnc2cc(Cl)nn12 | binding | competition with immobilised ligand | 39
Cc1cnc(Nc2ccc(C(=O)N3CCC(N4CCCC4)CC3)cc2)nc1-c1cc2ccccc2s1 | binding | competition with immobilised ligand | 89
COc1cnc(Nc2cccc(S(N)(=O)=O)c2)nc1N1CCN(c2ccccc2)C(=O)C1 | binding | competition with immobilised ligand | 93
Nc1ncc2c(n1)-c1c([nH]c3ccc(C#CC4CC4)cc13)CCCC2 | binding | competition with immobilised ligand | 100
O=C(NCC1CCOCC1)c1n[nH]cc1NC(=O)c1c(F)cccc1F | binding | competition with immobilised ligand | 100
c1cnn2ncc(-c3ccnc(N4CCC45COC5)n3)c2c1 | binding |  | 100
O=C(c1ccc(Nc2nccc(-c3cc4ccccc4s3)n2)cc1)N1CCC(N2CCCC2)CC1 | binding | competition with immobilised ligand | 91
CN(C)c1nccc(-c2cnn3ncccc23)n1 | binding |  | 100
CN(C)c1ncnc(-c2ccc3nc(Nc4cc(CN5CCN(C(=O)CC(F)(F)F)CC5)ccn4)[nH]c3c2)c1Cl | cell-free assay | competition with immobilised ligand | 90
CN(c1nccc(-c2cnn3ncccc23)n1)C1CC1 | binding |  | 100
C[C@H](NC(=O)c1cnc2n1[C@](C)(Cc1ccc(C#N)cc1)C(=O)N2c1cc(Cl)c(F)c(Cl)c1)C(=O)NC1(c2ccccn2)CC1 | cell-free assay | competition with immobilised ligand | 100
C[C@@H]1CCN(c2nccc(-c3cnn4ncccc34)n2)C1 | binding |  | 51
N#CC1(c2ccccn2)CCN(Cc2cc(C(=O)N3CCCC3)c(=O)n3ccccc23)CC1 | cell-free assay | competition with immobilised ligand | 100
CCN1CCN(Cc2ccc(C(=O)Nc3ccc(C)c(Oc4ccc5c(c4)CC(=O)N5)c3)cc2C(F)(F)F)CC1 | binding | competition with immobilised ligand | 67
